Bioassay records as filed in PubChem.
A selection: hits, their analogues and other compounds. The true share with any hit is near 3.1%.
CSN inh = inhibitors of CSN-mediated cullin deneddylation, primary screen, biochemical, fluorescence polarization, uHTS | COP9 signalosome complex subunit 5 (Homo sapiens), Q92905 | Purified CSN, SCF-Nedd8-OG deneddylation | inhibition, % at 12.5 µM | hit rate 0.38% among 360,000;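 active means pattern-corrected inhibition above about 35%, with an unprinted fluorescence ratio check between 0.5 and 1.5, limit read from the data, passing the limit was not always enough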;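 further: 0% = enzyme with substrate and 100% = substrate without enzyme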
Target sequence (Q92905 whole entry, looked up, one chain of several): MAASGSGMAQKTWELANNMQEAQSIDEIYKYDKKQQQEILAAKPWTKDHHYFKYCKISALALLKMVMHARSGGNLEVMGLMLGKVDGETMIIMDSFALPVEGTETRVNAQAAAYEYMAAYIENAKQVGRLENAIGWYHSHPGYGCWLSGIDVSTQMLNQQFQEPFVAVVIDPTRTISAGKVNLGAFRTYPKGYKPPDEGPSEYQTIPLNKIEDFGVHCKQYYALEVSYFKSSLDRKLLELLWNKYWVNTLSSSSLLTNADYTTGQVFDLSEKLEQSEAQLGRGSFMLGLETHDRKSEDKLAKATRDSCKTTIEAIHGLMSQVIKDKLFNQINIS
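Schedule: reaction 90 min, room temperature / Assay system: HEK293T-derived human Csn5 enzyme / Input: Csn5 at 0.24 nM final / Measure: inhibition of Csn5 cleavage, % / Control set: substrate-only high control, full reaction low control / Technique: fluorescence polarization of the substrate / Buffer or medium: Tris/NaCl/DTT buffer, pH 7.5 / Reagent: SCFSkp2-Nedd8OG substrate at 10 nM final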
UHRF1 binding = UHRF1 methylated DNA binding inhibitors, primary screen, counter-screen for MBD2 inhibitor project, biochemical, TR-FRET, human UHRF1, single concentration | UHRF1 binding to methylated oligo | inhibition, % at 4.4 µM | hit rate 0.75% among 370,000 | AID 687016, 2013; in the data active means inhibition above about 21%;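 further: UHRF1 SRA domain binding a hemimethylated CpG hairpin DNA probe; 0% = median of test compound wells and 100% = reference inhibitor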
LEDGF integ inh = blockers of LEDGF/p75-dependent integrase strand transfer – biochemical, TR-FRET, high throughput, primary screen; HIV-1 integrase (with human LEDGF/p75); TR-FRET IN-LEDGF/p75 DNA integration, Eu/Cy5; inhibition, % at 3.7 µM; hit rate 0.64% among 370,000; AID 743269, 2014;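 active means inhibition above the screen-wide mean plus 3 SD, cut at about 13% in these data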;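 further: signal is the Cy5 over europium emission ratio at 671 and 618 nm; 0% = plate median of compound wells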
rCAG binder = binders of r(CAG) RNA repeats, primary screen, biochemical, fluorescence. r(CAG) RNA repeat, TO-PRO-1 dye displacement fluorescence. inhibition, % at 3 µM. hit rate 1.3% among 370,000. AID 651821, 2012;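 active means inhibition above the plate cutoff, the mean of all test compounds on that plate plus 3 SD, cut at about 35% in these data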;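 further: 0% = DMSO alone and 100% = 100 µM mitoxantrone as full dye displacement; higher means more dye released from RNA so lower well fluorescence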
MBD2 DNA inh = inhibitors of MBD2 binding to methylated DNA, primary screen, biochemical, TR-FRET, DNA-binding domain, human. Methyl-CpG-binding domain protein 2 (Homo sapiens), Q9UBB5. hit rate 0.31% among 370,000. AID 686964, 2013. inhibition, % at 4.4 µM. MBD2 binding to methylated oligonucleotide; in the data active means inhibition above about 13%
ATG4B inhibitor = ATG4B protease inhibitors, primary screen, biochemical, fluorescence, uHTS | ATG4B cleavage of LC3-PLA2, NBD-HPC fluorescence, 1 h | inhibition, % at 8.33 µM | Cysteine protease ATG4B (Homo sapiens), Q9Y4P1 | hit rate 0.51% among 340,000 | AID 504462, 2011; in the data active means inhibition above about 40%
* hit, by the source's call; · = not tested or not shown.

SMILES	CSN inh	UHRF1 binding	LEDGF integ inh	rCAG binder	MBD2 DNA inh	ATG4B inhibitor
CN(C)c1ccc(C=NN2C(=O)CSC2=S)c(Cl)c1	60.0*	-1.5	8.2	16.3	-1.3	·
O=C(NCc1cccnc1)O[C@H]1CC[C@@]23CCCN2C(=O)CCC[C@H]3C1	·	0.3	0.5	·	1.3	·
CC(C)OC(=O)C(C(=O)C(F)(F)F)c1cc(NS(=O)(=O)c2ccc3ccccc3c2)c2ccccc2c1O (stereo unspecified)	2.6	·	·	·	·	50.9*
CCOC(=O)CC[C@@H]1CC[C@]2(CCCN(S(=O)(=O)C3CCCCC3)C2)O1	·	2.3	3.5	0.3	-1.7	·
O=C(/C=C/c1ccc([N+](=O)[O-])cc1)N1CCN(S(=O)(=O)c2ccccc2)CC1	47.1*	-1.2	-1.1	3.5	-0.9	-13.5
CCCCCCn1c(=O)n2n(c1=O)[C@@H]1CN(S(=O)(=O)c3ccc(C)cc3)C[C@]1(O)[C@@H](OC(=O)NCC1CCCCC1)C2	2.4	23.3*	-0.1	6.5	4.0	·
O=S(=O)(c1ccc(Br)cc1)N1CCCN(Cc2cccc(F)c2)CC1	-3.7	62.3*	0.3	-8.7	-3.2	7.7
CCOC(=O)c1cnc2c(ccc3ccccc32)c1NCCO	1.0	-2.0	-1.0	2.5	2.8	-22.6
COc1ccc(S[C@]2(C(=O)NCCc3ccccc3)CC(=O)N[C@@H]2c2ccc(OC)cc2)cc1	·	3.8	9.5	1.6	-4.6	·
CCCc1nc2ccc(Cl)cn2c1Cc1cccc(Cl)c1	-1.9	19.6	5.1	6.2	9.4	·
Cc1ccc(-c2cc(C(=O)NN=Cc3cccc(Oc4ccccc4)c3)[nH]n2)cc1C	·	-1.6	2.1	14.9	-4.6	·
Cc1nn(CC(=O)O)c(C)c1N	-2.2	29.8*	7.9	-2.9	8.5	7.4
C#CCCN([C@@H](CC(C)C)C(=O)OC)S(=O)(=O)c1ccccc1Br	·	-1.3	-2.3	-2.1	3.6	·
Cc1cc(NC(=O)CCCC(=O)NCc2cccs2)no1	2.7	24.6*	5.4	0.1	12.2	-10.1
CCCCc1c(-c2ccccc2OC)ncn1CCc1cccc(F)c1	5.4	55.8*	1.7	-2.0	2.2	·
O=C(NC1CCCCN(Cc2ccc(OC(F)(F)F)cc2)C1=O)c1cccc(C(F)(F)F)c1 (stereo unspecified)	·	-0.3	-2.1	-2.2	0.8	·
O=c1c2cnn(-c3ccccc3)c2ncn1CCc1ccccc1	0.2	47.4*	1.3	-2.8	1.6	-1.9
COc1ccc(C(=O)NCCN2C(=O)C3C4C=CC(C4)C3C2=O)cc1OC (stereo unspecified)	·	-0.5	1.2	-0.9	-0.9	·
Cc1cccc(C)c1NC(=O)C(c1ccc(-c2ccccc2)cc1)n1c(=O)c(-c2ccco2)nc2ccccc21 (stereo unspecified)	43.9*	1.2	4.8	41.1*	-2.7	·
COc1ccc(CN(CC#Cc2ccccc2)Cc2ccccc2)c(OC)c1	·	-1.0	-2.5	-1.0	3.2	·
CCCCCn1cc(CCC(=O)Nc2ccc(N(C)c3ccccn3)cc2)c2ccccc21	·	-2.0	1.3	12.3	-4.9	·
CNc1cccccc1=S	15.2	14.8	23.4*	13.1	7.6	3.1
O=C(O)c1[nH]c2ccc(Cl)cc2c1CC(=O)N1CCN(C(=O)c2ccco2)CC1	6.5	0.5	3.5	25.6	0.9	11.2
CN(C(=O)CCc1nnc(CCCCc2ccccc2)o1)C1CC(C)(C)NC(C)(C)C1	4.3	45.6*	3.2	-4.7	7.0	19.0
COc1ccc(S(=O)(=O)N/N=C(/C)c2ccncc2)cc1	-2.8	26.9*	1.4	-0.7	1.6	0.8
SMILES	CSN inh	UHRF1 binding	LEDGF integ inh	rCAG binder	MBD2 DNA inh	ATG4B inhibitor
N#CC1=C(N)n2c(s/c(=C\c3cccs3)c2=O)=C(C#N)C1c1cccs1 (stereo unspecified)	66.2*	8.8	11.3	51.5*	8.7	26.7
O=C(CSc1ccc(-c2cccs2)nn1)c1cccs1	3.1	23.0*	0.1	6.0	9.0	4.5
CC(C)OC(=O)c1cccnc1N1CCN(c2ccc(F)cc2)CC1	0.9	22.8*	2.4	-6.0	7.6	5.6
CCOP(=O)(OCC)c1nc(-c2cccc3ccccc23)oc1NCc1ccc(OC)cc1	8.3	24.5*	6.0	-0.4	9.2	-1.6
O=C(Cn1nnc2ccccc2c1=O)NCCc1ccc(Cl)cc1Cl	5.7	27.8*	-0.1	0.0	0.1	-4.9
CC1=NN(c2ccc(C(=O)O)c(N)c2)C(=O)C1	15.8	27.8*	30.6*	1.5	0.7	1.9
CC(C)(C)OC(=O)NCCCc1ccc2c(c1)[C@]1(CCC[C@@H](OCc3ccccc3)[C@@H]1NC(=O)CCc1ccccc1)C(=O)N2Cc1ccccc1	·	4.6	-0.9	12.0	-1.2	·
O=C(c1ccc(F)cc1Cl)N1CCC(Oc2cccnc2)CC1	·	-3.0	6.4	-0.5	1.0	·
CCOC(=O)c1c(CSc2ccccc2)n(C)c2cc(Br)c(OCC(O)CNC(CO)(CO)CO)cc12 (stereo unspecified)	70.8*	2.0	5.2	7.3	-2.5	31.3
Cc1cc(C(=O)NC2CCC(O)CC2)c(C)o1 (stereo unspecified)	88.6*	-1.2	-4.1	3.6	3.1	-4.6
COc1ccc(-c2nc3c4ccccc4ccn3c2Cc2ccsc2)cc1OC	2.9	21.5*	-0.5	9.2	12.2	·
COC(=O)c1cc(-c2ccc(OC)c(OC)c2)c2c(=O)[nH]c(=O)n(C)c2n1	3.0	-2.6	-0.9	1.5	-2.0	6.5
COC(=O)Cn1cc(/C=C/c2cc[n+](C)cc2)c2ccccc21	68.4	-87.0	2.7	-45.0	-24.7	-9.6
N#CCN1C(=O)NC2(CCCc3sccc32)C1=O (stereo unspecified)	5.1	94.2*	0.0	3.4	3.0	0.8
Cc1ccc(C2=C/C(=C/c3cccs3)C(=O)O2)cc1	48.9*	-0.7	1.5	8.5	-5.4	3.2
S=C(Nc1cccnc1)NC1CCCCCCC1	6.4	1.1	-3.6	-2.5	1.7	-1.8
C=CCN1C(=O)[C@@H](CC(=O)N2CCCCC2)[C@]2(C(=O)OC)CCCCC=C12	·	2.2	-0.8	4.7	-2.7	·
